# Results published in ChEMBL document CHEMBL4130512, “Design, synthesis and biological evaluation of novel α-hederagenin derivatives with anticancer activity” (Eur J Med Chem, 2017).
# Experiments:
# MKN-45 [1] = experiment: Antiproliferative activity against human MKN45 cells assessed as cell viability at 10 uM after 72 hrs by MTT assay relative to control; type: functional; details: MKN-45, 72 h, read-out: Activity
# Procedure, shortened: (§1)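 Single-concentration MTT screen. Log-phase cells in DMEM with 10% FCS were treated for 72 h in 96-well plates. After MTT and DMSO, absorbance was read at 570 nm. Viability was calculated relative to control as mean ± SD of three independent experiments.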
# KB [2] = experiment: Antiproliferative activity against human KB cells assessed as cell viability at 10 uM after 72 hrs by MTT assay relative to control; type: functional; details: read-out: Activity; procedure, shortened: as §1
# MKN-45 [3] = experiment: Cell cycle arrest in human MKN45 cells assessed as accumulation at S-phase at 10 uM after 48 hrs by propidium iodide staining based flow cytometry (reference value: 15%); type: functional
# Procedure, shortened: (§2)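 MKN45 cells were plated at 2×10⁵ cells/well in 6-well plates and exposed for 24 and 48 h. Cells were harvested, fixed and stained with propidium iodide (50 µg/mL). DNA content was read by FACScan flow cytometry for phase distribution. The sub-G0/G1 fraction was taken as apoptotic.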
# MKN-45 [4] = experiment: Cell cycle arrest in human MKN45 cells assessed as accumulation at G2/M-phase at 10 uM after 48 hrs by propidium iodide staining based flow cytometry (reference value: 19%); type: functional; procedure, shortened: as §2
# AGS = experiment: Antiproliferative activity against human AGS cells after 72 hrs by MTT assay; type: functional, cell-based
# Procedure, shortened: (§3)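 Cells grown in DMEM with 10% heat-inactivated FCS, penicillin and streptomycin, at 37°C in 5% CO₂, and used in log phase. Cells were seeded in 96-well plates and exposed to compound for 72 h. MTT was added, then DMSO, and OD was read at 570 nm. Survival rate was calculated and IC50 taken as 50% growth inhibition.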
# [5] = Antiproliferative activity against human KBV cells after 72 hrs by MTT assay; type: functional, cell-based; procedure, shortened: as §3
# A549 = experiment: Antiproliferative activity against human A549 cells after 72 hrs by MTT assay; type: functional, cell-based; details: A549, 72 h; procedure, shortened: as §3
# BGC-823 = experiment: Antiproliferative activity against human BGC823 cells after 72 hrs by MTT assay; type: functional, cell-based; details: BGC-823, 72 h; procedure, shortened: as §3
# MKN-45 [6] = experiment: Cell cycle arrest in human MKN45 cells assessed as accumulation at G2/M-phase at 10 uM after 24 hrs by propidium iodide staining based flow cytometry (reference value: 19%); type: functional; procedure, shortened: as §2
# MKN-45 [7] = experiment: Cell cycle arrest in human MKN45 cells assessed as apoptotic cell accumulation at 10 uM after 48 hrs by propidium iodide staining based flow cytometry (reference value: 1.51%); type: functional; procedure, shortened: as §2
# MKN-45 [8] = experiment: Cell cycle arrest in human MKN45 cells assessed as accumulation at S-phase at 10 uM after 24 hrs by propidium iodide staining based flow cytometry (reference value: 15%); type: functional; procedure, shortened: as §2
# KB [9] = experiment: Antiproliferative activity against human KB cells after 72 hrs by MTT assay; type: functional, cell-based; procedure, shortened: as §3
# MKN-45 [10] = experiment: Cell cycle arrest in human MKN45 cells assessed as accumulation at G1-phase at 10 uM after 24 hrs by propidium iodide staining based flow cytometry (reference value: 67%); type: functional; procedure, shortened: as §2
# MKN-45 [11] = experiment: Cell cycle arrest in human MKN45 cells assessed as accumulation at G1-phase at 10 uM after 48 hrs by propidium iodide staining based flow cytometry (reference value: 67%); type: functional; procedure, shortened: as §2
# HeLa = experiment: Antiproliferative activity against human HeLa cells after 72 hrs by MTT assay; type: functional, cell-based; procedure, shortened: as §3
# MKN-45 [12] = experiment: Antiproliferative activity against human MKN45 cells after 72 hrs by MTT assay; type: functional, cell-based; details: MKN-45, 72 h; procedure, shortened: as §3
# MKN-45 [13] = experiment: Cell cycle arrest in human MKN45 cells assessed as apoptotic cell accumulation at 10 uM after 24 hrs by propidium iodide staining based flow cytometry (reference value: 1.51%); type: functional; procedure, shortened: as §2
Structure (SMILES),viability at 10 µM (MKN-45 [1]) [%],viability at 10 µM (KB [2]) [%],other results
CC1(C)CC[C@]2(C(=O)OCc3ccccc3)CC[C@]3(C)C(=CC[C@@H]4[C@@]5(C)CCC(=O)[C@@](C)(COC(=O)c6ccccc6C(=O)O)[C@@H]5CC[C@]43C)[C@@H]2C1,40,51,–
CC1(C)CC[C@]2(C(=O)OCc3ccccc3)CC[C@]3(C)C(=CC[C@@H]4[C@@]5(C)CCC(=O)[C@@](C)(COC(=O)c6ccccc6C(=O)OCCc6ccc(OCCO[N+](=O)[O-])cc6)[C@@H]5CC[C@]43C)[C@@H]2C1,89,67,–
CC1(C)CC[C@]2(C(=O)OCc3ccccc3)CC[C@]3(C)C(=CC[C@@H]4[C@@]5(C)Cc6nccnc6[C@@](C)(COC(=O)c6ccccc6C(=O)O)[C@@H]5CC[C@]43C)[C@@H]2C1,84,81,–
CC1(C)CC[C@]2(C(=O)OCc3ccccc3)CC[C@]3(C)C(=CC[C@@H]4[C@@]5(C)CCC(=O)[C@@](C)(COC(=O)c6ccccc6C(=O)Oc6ccc(CCO[N+](=O)[O-])cc6)[C@@H]5CC[C@]43C)[C@@H]2C1,78,86,–
CC1(C)CC[C@]2(C(=O)OCc3ccccc3)CC[C@]3(C)C(=CC[C@@H]4[C@@]5(C)CCC(=O)[C@@](C)(COC(=O)CCC(=O)Nc6ccccc6N)[C@@H]5CC[C@]43C)[C@@H]2C1,99,50,–
CC1(C)CC[C@]2(C(=O)OCc3ccccc3)CC[C@]3(C)C(=CC[C@@H]4[C@@]5(C)CCC(=O)[C@@](C)(COC(=O)CCC(=O)OCCc6ccc(OCCO[N+](=O)[O-])cc6)[C@@H]5CC[C@]43C)[C@@H]2C1,93,76,–
CC1(C)CC[C@]2(C(=O)OCc3ccccc3)CC[C@]3(C)C(=CC[C@@H]4[C@@]5(C)Cc6nccnc6[C@@](C)(CO)[C@@H]5CC[C@]43C)[C@@H]2C1,77,75,–
CC1(C)CC[C@]2(C(=O)OCc3ccccc3)CC[C@]3(C)C(=CC[C@@H]4[C@@]5(C)Cc6nccnc6[C@@](C)(COC(=O)CCC(=O)O)[C@@H]5CC[C@]43C)[C@@H]2C1,70,98,–
CC1(C)CC[C@]2(C(=O)OCc3ccccc3)CC[C@]3(C)C(=CC[C@@H]4[C@@]5(C)Cc6nccnc6[C@@](C)(COC(=O)CCC(=O)Oc6ccc(CCO[N+](=O)[O-])cc6)[C@@H]5CC[C@]43C)[C@@H]2C1,100,69,–
CC1(C)CC[C@]2(C(=O)OCc3ccccc3)CC[C@]3(C)C(=CC[C@@H]4[C@@]5(C)Cc6nccnc6[C@@](C)(COC(=O)CCC(=O)Nc6ccccc6N)[C@@H]5CC[C@]43C)[C@@H]2C1,86,57,–
CC1(C)CC[C@]2(C(=O)OCc3ccccc3)CC[C@]3(C)C(=CC[C@@H]4[C@@]5(C)Cc6nccnc6[C@@](C)(COC(=O)CCCCCO[N+](=O)[O-])[C@@H]5CC[C@]43C)[C@@H]2C1,84,63,–
CC1(C)CC[C@]2(C(=O)OCc3ccccc3)CC[C@]3(C)C(=CC[C@@H]4[C@@]5(C)Cc6nccnc6[C@@](C)(COC(=O)CCCCO[N+](=O)[O-])[C@@H]5CC[C@]43C)[C@@H]2C1,89,59,–
CC1(C)CC[C@]2(C(=O)OCc3ccccc3)CC[C@]3(C)C(=CC[C@@H]4[C@@]5(C)CCC(OC(=O)CCCCCO[N+](=O)[O-])[C@@](C)(COC(=O)CCCCCO[N+](=O)[O-])[C@@H]5CC[C@]43C)[C@@H]2C1 (stereo partly drawn),85,61,–
CC1(C)CC[C@]2(C(=O)OCc3ccccc3)CC[C@]3(C)C(=CC[C@@H]4[C@@]5(C)CCC(=O)[C@@](C)(COC(=O)CCC(=O)Oc6ccc(CCO[N+](=O)[O-])cc6)[C@@H]5CC[C@]43C)[C@@H]2C1,100,53,–
CC1(C)CC[C@]2(C(=O)OCc3ccccc3)CC[C@]3(C)C(=CC[C@@H]4[C@@]5(C)Cc6nccnc6[C@@](C)(COC(=O)c6ccccc6C(=O)Oc6ccc(CCO[N+](=O)[O-])cc6)[C@@H]5CC[C@]43C)[C@@H]2C1,78,49,–
CC1(C)CC[C@]2(C(=O)OCc3ccccc3)CC[C@]3(C)C(=CC[C@@H]4[C@@]5(C)CCC(=O)[C@@](C)(COC(=O)CCCCCO[N+](=O)[O-])[C@@H]5CC[C@]43C)[C@@H]2C1,75,50,–
CC1(C)CC[C@]2(C(=O)OCc3ccccc3)CC[C@]3(C)C(=CC[C@@H]4[C@@]5(C)Cc6nccnc6[C@@](C)(COC(=O)CCC(=O)OCCc6ccc(OCCO[N+](=O)[O-])cc6)[C@@H]5CC[C@]43C)[C@@H]2C1,93,50,–
CC1(C)CC[C@]2(C(=O)O)CC[C@]3(C)C(=CC[C@@H]4[C@@]5(C)CC[C@H](O)[C@@](C)(CO)[C@@H]5CC[C@]43C)[C@@H]2C1 [HEDERAGENIN],75,81,Activity (MKN-45 [3]): 12%; Activity (MKN-45 [4]): 25%; IC50 (AGS): 36.1 µM; IC50 [5]: > 100 µM; IC50 (A549): > 100 µM; IC50 (BGC-823): 52.1 µM; Activity (MKN-45 [6]): 17%; Activity (MKN-45 [7]): 5.87%; Activity (MKN-45 [8]): 14%; IC50 (KB [9]): 54.4 µM; Activity (MKN-45 [10]): 69%; Activity (MKN-45 [11]): 63%; IC50 (HeLa): 54 µM; IC50 (MKN-45 [12]): 53.7 µM; Activity (MKN-45 [13]): 1.44%
CC1(C)CC[C@]2(C(=O)OCc3ccccc3)CC[C@]3(C)C(=CC[C@@H]4[C@@]5(C)CCC(=O)[C@@](C)(COC(=O)CCCCO[N+](=O)[O-])[C@@H]5CC[C@]43C)[C@@H]2C1,54,60,–
CC1(C)CC[C@]2(C(=O)OCc3ccccc3)CC[C@]3(C)C(=CC[C@@H]4[C@@]5(C)CCC(=O)[C@@](C)(COC(=O)CCC(=O)Nc6ccc(N)cc6)[C@@H]5CC[C@]43C)[C@@H]2C1,92,51,–
CC1(C)CC[C@]2(C(=O)OCc3ccccc3)CC[C@]3(C)C(=CC[C@@H]4[C@@]5(C)Cc6nccnc6[C@@](C)(COC(=O)c6ccccc6C(=O)OCCc6ccc(OCCO[N+](=O)[O-])cc6)[C@@H]5CC[C@]43C)[C@@H]2C1,84,55,–
CC1(C)CC[C@]2(C(=O)OCc3ccccc3)CC[C@]3(C)C(=CC[C@@H]4[C@@]5(C)CCC(=O)[C@@](C)(COC(=O)c6ccccc6C(=O)Nc6cccc(N)c6)[C@@H]5CC[C@]43C)[C@@H]2C1,93,62,–
CC1(C)CC[C@]2(C(=O)OCc3ccccc3)CC[C@]3(C)C(=CC[C@@H]4[C@@]5(C)CCC(OC(=O)CCCCO[N+](=O)[O-])[C@@](C)(COC(=O)CCCCO[N+](=O)[O-])[C@@H]5CC[C@]43C)[C@@H]2C1 (stereo partly drawn),97,58,–
CC1(C)CC[C@]2(C(=O)OCc3ccccc3)CC[C@]3(C)C(=CC[C@@H]4[C@@]5(C)CC/C(=N\O)[C@@](C)(CO)[C@@H]5CC[C@]43C)[C@@H]2C1,64,76,–
